# Measurements as given in ChEMBL document CHEMBL1133803, “Design and synthesis of irreversible depsipeptidyl human rhinovirus 3C protease inhibitors” (Bioorg Med Chem Lett, 2001).
# Legend:
# [1] = system: HeLa; experiment: Cytotoxicity against uninfected H1HeLa cells; type: functional; details: Homo sapiens
# [2] = system: HeLa; experiment: Anti viral activity against human rhinovirus (HRV) in H1HeLa cells; type: functional, cell-based
# [3] = system: Human rhinovirus sp.; experiment: Enzyme inhibition against Human Rhinovirus 3C protease was determined; type: functional
# [4] = Metabolism after 30 min of incubation with human liver microsomes in the absence of cofactor […] (2.0 mM) at a concentration of 25 uM; type: ADME; details: read-out: Metabolism
# Method in brief: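 Compound incubated for 30 min with human liver microsomes (1.0 mg/mL), with or without NADPH. An aliquot was precipitated with acetonitrile, then analysed by reverse-phase HPLC at rt using a gradient of CH3CN/CH3OH/0.01% TFA (pH 3.5 adjusted with NEt3), from 5:20:75 to 60:20:20 over 20 min, held 10 min, 1.0 mL/min. Result expressed as % metabolism.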
# [5] = Metabolism after 30 min of incubation with human liver microsomes in the presence of cofactor […] (2.0 mM) at a concentration of 25 uM; type: ADME; details: read-out: Metabolism
Structure (SMILES),EC50 [2] [nM],"metabolised at 0.5 h, 25 µM [4] [%]","metabolised at 0.5 h, 25 µM [5] [%]",CC50 [1] [nM],K obs / 1 [3] [M⁻¹ s⁻¹]
CCOC(=O)/C=C/[C@H](CCC(N)=O)NC(=O)[C@@H](CC(=O)[C@@H](NC(=O)c1cc(C)on1)C(C)C)Cc1ccc(F)cc1,100,,,> 100000,240000
CCOC(=O)/C=C/[C@H](CCC(N)=O)NC(=O)[C@H](Cc1ccc(F)cc1)NC(=O)[C@@H](NC(=O)SC1CCCC1)C(C)C,190,,,> 100000,59900
CCOC(=O)/C=C/[C@H](CCC(N)=O)NC(=O)[C@H](Cc1ccc(F)cc1)NC(=O)[C@@H](NC(=O)c1cc(C)on1)C(C)C,420,,,> 100000,248000
CCOC(=O)/C=C/[C@H](CCC(N)=O)NC(=O)[C@H](Cc1ccc(F)cc1)OC(=O)[C@@H](NC(=O)SC1CCCC1)C(C)C,1000,,,> 10000,99800
CCOC(=O)/C=C/[C@H](CCC(N)=O)NC(=O)[C@H](Cc1ccc(F)cc1)OC(=O)[C@@H](NC(=O)c1cc(C)on1)C(C)C,100,,,> 10000,68400

# These reach a lower EC50 [2]. Values come first.
EC50 [2] [nM],"metabolised at 0.5 h, 25 µM [4] [%]","metabolised at 0.5 h, 25 µM [5] [%]",Structure (SMILES),CC50 [1] [nM],K obs / 1 [3] [M⁻¹ s⁻¹]
10,7,22,CCOC(=O)/C=C/[C@H](C[C@@H]1CCNC1=O)NC(=O)[C@H](Cc1ccc(F)cc1)NC(=O)[C@@H](NC(=O)c1cc(C)on1)C(C)C,> 100000,1500000
7,44,67,CCOC(=O)/C=C/[C@H](C[C@@H]1CCNC1=O)NC(=O)[C@H](Cc1ccc(F)cc1)OC(=O)[C@@H](NC(=O)c1cc(C)on1)C(C)C,> 100000,270000
20,,,CCOC(=O)/C=C/[C@H](CCC(N)=O)NC(=O)[C@@H](CC(=O)[C@@H](NC(=O)SC1CCCC1)C(C)C)Cc1ccc(F)cc1,> 100000,293000
5,27,50,CCOC(=O)/C=C/[C@H](C[C@@H]1CCNC1=O)NC(=O)[C@@H](CC(=O)[C@@H](NC(=O)c1cc(C)on1)C(C)C)Cc1ccc(F)cc1 [RUPINTRIVIR],> 100000,1090000
